This passage reports self-cleavage results from the RNAGym collection of RNA variant scans (doi:10.1002/anie.201605470).

Sequences and labels used below:
B1: Osa-1-4 twister ribozyme (parent)
chain: CCGCCUAACACUGCCAAUGCCGGUCCCAAGCCCGGAUAAAAGUGGAGGGGGCGG

This data set covers variants of B1. The data set can be described thus: self-cleavage, relative activity (ratio to wild type); higher = more cleavage; co-transcriptional. An outline of the steps:
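Relative activity is the fraction cleaved divided by that of the wild-type ribozyme. The library came from a DNA template for a 54-nucleotide Oryza sativa twister ribozyme, doped at the 48 positions downstream of the cleavage site with 97 % wild-type base and 1 % of each other base. After 2 h of in vitro transcription at 37 °C with co-transcriptional self-cleavage, the RNA was reverse-transcribed with a template-switching oligonucleotide, amplified by PCR and deep-sequenced, and reads with or without upstream sequence gave the cleavage status.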
In the case of CCGCCUAACAAUGCCAAUGCCGGUCCCAAGCCCGGAUAAAAGUGGACGGGGCGG [C11A G47C], the self-cleavage came to 0.05. Under CCGCCUAACAAUGCCAAUGCCGGUCCCAAGCCCGGAUAAAAGUGGAAGGGGCGG [C11A G47A] stands 0.07; under CCGCCUAACAAUGCCAAUGCCGGUCCCAAGCCCGGAUAAAAGUGGAUGGGGCGG [C11A G47U], 0.06.

With CCGCCUAACAAUGCCAAUGCCGGUCCCAAGCCCGGAUAAAAGGGGAGGGGGCGG [C11A U43G], the self-cleavage came to 0.56. Then CCGCCUAACAAUGCCAAUGCCGGUCCCAAGCCCGGAUAAAAGAGGAGGGGGCGG [C11A U43A], with 0.76; and CCGCCUAACAAUGCCAAUGCCGGUCCCAAGCCCGGAUAAAAGCGGAGGGGGCGG [C11A U43C], with 0.1. CCGCCUAACAAUGCCAAUGCCUGUCCCAAGCCCGGAUAAAAGUGGAGGGGGCGG [C11A G22U]: the self-cleavage turned out to be 0.07. Then CCGCCUAACAAUGCCAAUGCCAGUCCCAAGCCCGGAUAAAAGUGGAGGGGGCGG [C11A G22A], with 0.24. Then CCGCCUAACAAUGCCAAUGCCCGUCCCAAGCCCGGAUAAAAGUGGAGGGGGCGG [C11A G22C], with 0.04. As for CCGCCUAACAGUGCCAAUGCCGGUCCCAAGCCCGGAUAAAAGUGGAGGGGGCGG [C11G], the self-cleavage was 0.7. Under CCGCCUAACAAUGCCAAUGCCGGUCCCAAGCCCGGAUAAAAAUGGAGGGGGCGG [C11A G42A] stands 0.76. Then CCGCCUAACAAUGCCAAUGCCGGUCCCAAGCCCGGAUAAAACUGGAGGGGGCGG [C11A G42C], with 0.83.

Take CCGCCUAACAAUGCCAAUGCCGGUCCCAAGCCCGGAUAAAAUUGGAGGGGGCGG [C11A G42U]: the self-cleavage is 0.73.

CCGCCUAACAAUGCCAAUGCCGGUCCCAAGCCCAGAUAAAAGUGGAGGGGGCGG [C11A G34A]: the self-cleavage worked out at 0.16. CCGCCUAACAAUGCCAAUGCCGGUCCCAAGCCCCGAUAAAAGUGGAGGGGGCGG [C11A G34C]: the self-cleavage was determined as 0.07. Under CCGCCUAACAAUGCCAAUGCCGGUCCCAAGCCCUGAUAAAAGUGGAGGGGGCGG [C11A G34U] stands 0.11. Then CCGCCUAACAAUGCCAAUGCCGGUCCCAAGCCCGGAUAAAAGUGGAGGGGGCAG [C11A G53A], with 0.49; and CCGCCUAACAAUGCCAAUGCCGGUCCCAAGCCCGGAUAAAAGUGGAGGGGGCCG [C11A G53C], with 0.04. Take CCGCCUAACAAUGCCAAUGCCGGUCCCAAGCCCGGAUAAAAGUGGAGGGGGCUG [C11A G53U]: the self-cleavage was 0.09. In the case of CCGCCUAACAAAGCCAAUGCCGGUCCCAAGCCCGGAUAAAAGUGGAGGGGGCGG [C11A U12A], the self-cleavage worked out at 0.09. Then CCGCCUAACAACGCCAAUGCCGGUCCCAAGCCCGGAUAAAAGUGGAGGGGGCGG [C11A U12C], with 0.14; and CCGCCUAACAAGGCCAAUGCCGGUCCCAAGCCCGGAUAAAAGUGGAGGGGGCGG [C11A U12G], with 0.09.

On to CCGCCUAACAAUGCCAAUGCCGGUCCUAAGCCCGGAUAAAAGUGGAGGGGGCGG [C11A C27U], for which the self-cleavage was 0.08. On to CCGCCUAACAAUGCCAAUGCCGGUCCAAAGCCCGGAUAAAAGUGGAGGGGGCGG [C11A C27A], for which the self-cleavage was determined as 0.12. Under CCGCCUAACAAUGCCAAUGCCGGUCCGAAGCCCGGAUAAAAGUGGAGGGGGCGG [C11A C27G] stands 0.04; under CCGCCUAACAGUGCGAAUGCCGGUCCCAAGCCCGGAUAAAAGUGGAGGGGGCGG [C11G C15G], 0.1; under CCGCCUAACAGUGCAAAUGCCGGUCCCAAGCCCGGAUAAAAGUGGAGGGGGCGG [C11G C15A], 0.09. With CCGCCUAACAGUGCUAAUGCCGGUCCCAAGCCCGGAUAAAAGUGGAGGGGGCGG [C11G C15U], the self-cleavage turned out to be 0.08. Under CCGCCUAACAAUGCCAAUGCCGUUCCCAAGCCCGGAUAAAAGUGGAGGGGGCGG [C11A G23U] stands 0.03; under CCGCCUAACAAUGCCAAUGCCGAUCCCAAGCCCGGAUAAAAGUGGAGGGGGCGG [C11A G23A], 0.07; under CCGCCUAACAAUGCCAAUGCCGCUCCCAAGCCCGGAUAAAAGUGGAGGGGGCGG [C11A G23C], 0.03. Then CCGCCUAACAAUGCCAAUGCCGGUCCCAAGACCGGAUAAAAGUGGAGGGGGCGG [C11A C31A], with 0.05; and CCGCCUAACAAUGCCAAUGCCGGUCCCAAGUCCGGAUAAAAGUGGAGGGGGCGG [C11A C31U], with 0.09; and CCGCCUAACAAUGCCAAUGCCGGUCCCAAGGCCGGAUAAAAGUGGAGGGGGCGG [C11A C31G], with 0.06.

For CCGCCUAAUAGUGCCAAUGCCGGUCCCAAGCCCGGAUAAAAGUGGAGGGGGCGG [C11G C9U], the self-cleavage stood at 0.07. Under CCGCCUAAGAGUGCCAAUGCCGGUCCCAAGCCCGGAUAAAAGUGGAGGGGGCGG [C11G C9G] stands 0.19. For the variant CCGCCUAAAAGUGCCAAUGCCGGUCCCAAGCCCGGAUAAAAGUGGAGGGGGCGG [C11G C9A], the self-cleavage amounted to 0.09. Then CCGCCUAACAAUGCCAAUUCCGGUCCCAAGCCCGGAUAAAAGUGGAGGGGGCGG [C11A G19U], with 0.06; and CCGCCUAACAAUGCCAAUCCCGGUCCCAAGCCCGGAUAAAAGUGGAGGGGGCGG [C11A G19C], with 0.04; and CCGCCUAACAAUGCCAAUACCGGUCCCAAGCCCGGAUAAAAGUGGAGGGGGCGG [C11A G19A], with 0.11.

On to CCGCCUAACAAUGCCAAUGCCGGUCUCAAGCCCGGAUAAAAGUGGAGGGGGCGG [C11A C26U], for which the self-cleavage was determined as 0.21. Then CCGCCUAACAAUGCCAAUGCCGGCCCCAAGCCCGGAUAAAAGUGGAGGGGGCGG [C11A U24C], with 0.06; and CCGCCUAACAAUGCCAAUGCCGGGCCCAAGCCCGGAUAAAAGUGGAGGGGGCGG [C11A U24G], with 0.07; and CCGCCUAACAAUGCCAAUGCCGGACCCAAGCCCGGAUAAAAGUGGAGGGGGCGG [C11A U24A], with 0.05.

In the case of CCGCCUAACAAUGCCAAUGCCGGUCCCAAGCCCGAAUAAAAGUGGAGGGGGCGG [C11A G35A], the self-cleavage is 0.4. As for CCGCCUAACAAUGCCAAUGCCGGUCCCAAGCCCGCAUAAAAGUGGAGGGGGCGG [C11A G35C], the self-cleavage was determined as 0.09. Under CCGCCUAACAAUGCCAAUGCCGGUCCCAAGCCCGUAUAAAAGUGGAGGGGGCGG [C11A G35U] stands 0.37; under CCGCCUAACAAUGCCAAUGCCGGUCCCAAGCCCGGAUAAAAGUUGAGGGGGCGG [C11A G44U], 0.08.
